Bioassay records from PubChem.
PRMT1 inh – inhibitors of human PRMT1 | Q99873 | recombinant PRMT1, activity-based probe fluorescence polarization | inhibition, % at 2.79 µM | 370,000 tested, 1.3% active | AID 652257;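 active means inhibition above about 21% made by adding two undisclosed values, limit read from the data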
GSTO1 inh – counter-screen for RBBP9 inhibitors: inhibitors of human GSTO1 | recombinant GSTO1, activity-based probe fluorescence polarization | inhibition, % at 5.96 µM | 300,000 tested, 1.1% active;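 active means inhibition above the campaign mean inhibition plus 3 SD, cut at about 35% in these data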;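 further: 0% = GSTO1-1 with DMSO and 100% = wells lacking GSTO1-1 enzyme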
PAD4 FP inh – blocks human protein arginine deiminase 4 | Q9UM07 | recombinant PAD4, RCA probe fluorescence polarization | inhibition, % at 6.36 µM | 330,000 tested, 0.41% active;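 active means percent inhibition above a cutoff equal to the mean of all tested compounds plus 3 SD, cut at about 15% in these data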;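 further: 0% = PAD4 with RCA probe and DMSO and 100% = probe without PAD4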
Target sequence (Q9UM07 whole entry, looked up): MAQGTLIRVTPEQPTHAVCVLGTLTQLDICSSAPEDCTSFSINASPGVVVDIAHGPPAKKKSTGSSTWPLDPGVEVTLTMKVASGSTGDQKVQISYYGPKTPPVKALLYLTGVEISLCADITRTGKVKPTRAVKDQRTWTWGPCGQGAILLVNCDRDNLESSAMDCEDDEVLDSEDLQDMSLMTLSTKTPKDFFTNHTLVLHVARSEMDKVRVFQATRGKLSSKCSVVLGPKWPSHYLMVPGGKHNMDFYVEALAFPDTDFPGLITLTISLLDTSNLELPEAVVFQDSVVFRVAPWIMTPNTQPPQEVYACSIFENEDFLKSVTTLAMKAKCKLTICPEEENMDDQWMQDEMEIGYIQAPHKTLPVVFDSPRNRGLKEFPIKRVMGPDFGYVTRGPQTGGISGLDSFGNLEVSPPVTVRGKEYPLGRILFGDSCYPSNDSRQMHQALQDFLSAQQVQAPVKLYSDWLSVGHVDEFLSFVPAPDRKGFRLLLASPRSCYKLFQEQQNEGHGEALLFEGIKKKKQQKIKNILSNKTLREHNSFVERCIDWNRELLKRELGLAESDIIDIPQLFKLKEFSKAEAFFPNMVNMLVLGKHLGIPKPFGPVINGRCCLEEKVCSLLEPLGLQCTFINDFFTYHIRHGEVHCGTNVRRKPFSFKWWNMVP
Fh CTSL1 inh – blocks F. hepatica cathepsin L1 in PFM18AAP counter-screen; recombinant F. hepatica cathepsin L1, Z-Leu-Arg-MCA fluorescence; inhibition, % at 5.96 µM; 300,000 tested, 0.49% active; AID 1906;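 active means inhibition above the mean of all tested compounds plus 3 SD, set per screening campaign, cut at about 17% in these data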;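 further: 0% = plate median of test compound wells and 100% = 1 µM Z-Phe-Ala-diazomethylketone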
TDP2 absorb – TDP2 (human) inhibition, absorbance primary screen; recombinant TDP2, T5PNP hydrolysis, p-nitrophenol absorbance 415 nm; inhibition, % at 12.8 µM; 370,000 tested, 0.34% active;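 active means inhibition above the mean of all tested compounds plus 3 SD, set per campaign, cut at about 25% in these data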;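 further: 0% = DMSO with enzyme and 100% = buffer with substrate but no TDP2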
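test system = human TDP2 enzyme | input = TDP2 enzyme at 120 nM final | medium = 50 mM Tris-HCl pH 7.5 with Mg2+, KCl, DTT, BSA | also added = T5PNP substrate, 5 mM | times = 2 h at 37 °C | technique = epi absorbance | benchmarks = high control without enzyme, low control DMSO plus TDP2 | replication = each compound tested once, singlicate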
Active calls of the source: *; / = no result shown. This is a sample that favours compounds with a hit; in the whole collection about 2.5% have one here.

SMILES | PRMT1 inh | GSTO1 inh | PAD4 FP inh | Fh CTSL1 inh | TDP2 absorb
O=C1c2ccccc2C(=O)N1Cc1ccco1 | -1 | -3 | -2 | 1 | -5
OCC1OC(n2cnc3c(=S)nc[nH]c32)CC1O (stereo unspecified) | 21* | / | / | / | -7
COc1cccc(CNc2ccc(S(N)(=O)=O)cc2)c1OCc1ccccc1F | -1 | -3 | -3 | 0 | 4
O=C(O)c1cccc(N/N=C(\N=Nc2ccccc2)c2ccccc2)c1 | 3 | 21 | 1 | -1 | -3
CN(C)CCNC(=O)C(c1ccccc1)c1ccccc1 | -6 | 11 | 1 | 0 | 2
C#CCSc1nnc(-c2sc(-c3ccccc3)nc2C)n1C | 3 | 74* | -5 | -1 | 8
CC(=O)Nc1ccc(S(=O)(=O)NCCSCc2ccccc2Cl)cc1 | -1 | 54* | -2 | -2 | 8
O=C(OCC(=O)N1CCN(C(=O)c2ccco2)CC1)c1cc(-c2ccco2)nc2ccccc12 | / | 34 | 2 | -5 | /
C[C@H]1C2CC(OC(=O)Nc3ccc(C#N)cc3)C(C2)[C@H]2CCCCN21 (stereo partly specified) | 2 | / | / | / | 4
Cc1cc(Cl)cc2sc(=S)[nH]c12 | 22* | / | / | / | 3
Oc1ccc2ccccc2c1/C=N/Nc1ccccc1 | 6 | 32 | 11 | -1 | -16
Cc1ccc(S(=O)(=O)OCC(=O)Nc2ccc(C(=O)O)c(O)c2)cc1 | 21* | / | / | / | 2
Cc1ccc(NC(=O)OC2CC3CC2[C@H]2CCCCN2[C@H]3Cc2ccccc2)cc1 (stereo partly specified) | -2 | / | / | / | 8
COc1ccc(Cc2nnc(SCC(=O)c3ccccc3)o2)cc1 | -1 | 19 | 3 | 0 | 0
Cc1c[nH]c2cccc(-c3cc4ccccc4o3)c12 | -6 | / | / | / | -6
Cc1ccc(C(=O)N/C(=C\c2ccc(-c3ccccc3[N+](=O)[O-])o2)C(=O)NCCCN2CCOCC2)cc1 | -2 | 36* | -11 | 3 | 10
CC(=O)Nc1ccc(SCC(=O)Nc2oc(C)c3c(C)n[nH]c(=O)c23)cc1 | 27* | 13 | 5 | 3 | 1
CC(=O)N=Cc1c(C)c(C#N)c(=O)n(C)c1O | 11 | 19 | -7 | 0 | 21
O=C(COC(=O)c1ccc([N+](=O)[O-])s1)Nc1ccc(Cl)cn1 | 2 | 30 | -15 | 44* | 4
Cc1ccc(C(=O)OCC(=O)Nc2ccc(Cl)cn2)s1 | 4 | / | 1 | / | 3
COC(=O)c1ccc2nc(-c3ccccc3)c(Cc3ccsc3)n2c1 | 3 | / | / | / | -2
COc1ccc2c3c([nH]c2c1)[C@]1(CCNC=O)Nc2ccccc2C1=NCC3 | 2 | / | / | / | 4
CCSc1nc(=S)n(Cc2ccccc2)c(C)c1C(C)=O | 4 | 5 | -3 | 0 | -6
Cc1ccc(-c2[nH]nc3c2C(c2ccoc2)C(C#N)=C(N)O3)cc1C (stereo unspecified) | / | 44* | -15 | -1 | /
O=C(COC(=O)CNC(=O)c1ccccc1Cl)Nc1ncc(C(F)(F)F)cc1Cl | -3 | 2 | -1 | 21* | 7
SMILES | PRMT1 inh | GSTO1 inh | PAD4 FP inh | Fh CTSL1 inh | TDP2 absorb
COc1ccc(CC(=O)OCC(=O)NCc2ccc3c(c2)OCO3)cc1OC | -2 | / | -5 | / | -2
COc1cc(C(=O)ON=C2C3CC4CC(C3)CC2C4)cc(OC)c1OC | 0 | -3 | 5 | 36* | -7
CCC(=O)N1CCN(C(=O)CC)C1c1ccccc1 | 2 | 4 | -5 | 3 | -3
COCCn1c(C)cc(C2=NNC(=Nc3ccccc3)SC2)c1C | 7 | 4 | 2 | -1 | 0
CC1=NN(c2ccccc2)C(=O)/C1=C/c1ccc(Cl)cc1 | 1 | / | / | / | 71*
CC(C)(C)c1ccc(-c2cn(C[C@H](Cc3ccccc3)n3c(=O)c4ccccc4n3Cc3ccco3)nn2)cc1 | 2 | / | / | / | -9
CCCN1Cc2cccc(C(=O)NCc3cccs3)c2C1=O | -2 | 2 | -3 | 18* | 1
COc1ccc(S(=O)(=O)N2CCOCC2)cc1NC(=O)CSc1nnnn1C1CC1 | 1 | / | 2 | / | -1
c1ccc2c(c1)N=C(N1CCN(Cc3ccc4c(c3)OCO4)CC1)c1ccccc1S2 | 0 | / | / | / | -3
